PMC10915797 (Molecular Pharmaceutics, 2024)
Values belong to the molecule of their own block, whether it stands above or below them.

Assays:
[1] = target: recombinant human PD-L1 protein (Homo sapiens, UniProt Q9NZQ7); assay: SPR binding affinity; details: read-out: Kd (dissociation rate constant)
Outline: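 SPR on a CM5 chip at 25 °C. Recombinant human PD-L1 immobilised; surface blocked at pH 8.5. Peptide in HEPES-buffered saline (pH 7.2–7.4, 0.005% P20) at seven concentrations, 1.5625–100 nM, injected at 10 μL/min: 120 s association, 360 s dissociation. Regenerated with glycine pH 2.0 for 15 s. Blank-subtracted sensorgrams fitted to give the dissociation rate constant.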

[2] = target: recombinant murine PD-L1 protein (Mus musculus, UniProt Q9EP73); assay: SPR binding affinity; details: read-out: Kd (dissociation rate constant)
Sequence of recombinant murine PD-L1 protein (Q9EP73 19-290): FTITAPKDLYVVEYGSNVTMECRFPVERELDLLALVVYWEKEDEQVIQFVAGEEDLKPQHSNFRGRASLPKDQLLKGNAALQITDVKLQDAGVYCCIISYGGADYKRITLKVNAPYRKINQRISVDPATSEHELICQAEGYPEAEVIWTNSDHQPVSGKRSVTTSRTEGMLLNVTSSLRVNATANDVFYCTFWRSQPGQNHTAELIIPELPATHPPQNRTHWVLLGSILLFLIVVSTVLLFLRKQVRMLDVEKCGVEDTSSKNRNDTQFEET

U87MG cells = assay: Blocking of tracer cell binding by PD-L1 antibodies; type: cell-based, human; details: U87MG cells pre-incubated with 50 nM antibody, 4 °C, 30 min, then tracer 30 min
Outline: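 U87MG cells (1 × 10^6 per sample, n = 3) pre-incubated with PBS or 50 nM PD-L1 monoclonal antibody, 4 °C, 30 min, then given 0.1 μCi Al[18F]F-NOTA-PCP1 at 4 °C for 30 min. Washed three times with PBS–0.1% Tween-20. Bound radioactivity gamma-counted and expressed as %ID. Compared with PBS-treated cells by unpaired two-tailed t test.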

U87MG tumors = assay: Micro-PET/CT target engagement of PD-L1 antibodies; type: in vivo, BALB/c nude mice; details: U87MG model
Outline: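 Female BALB/c nude mice (6–8 weeks, 18.0–23.0 g) carried subcutaneous right-flank U87MG xenografts (6 × 10^6 cells) grown to 100–300 mm3. Atezolizumab given at 0.05–20 mg/kg (n = 3). Imaged 24 or 120 h later: 6.0 ± 0.91 MBq tracer via tail vein, micro-PET/CT at 2 h post-injection under 1.5–2% isoflurane. 3D-OSEM/OP-MAP reconstruction with attenuation correction; manual tumour ROIs; uptake as %ID/cc.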

Sequence of recombinant human PD-L1 protein (Q9NZQ7 19-290): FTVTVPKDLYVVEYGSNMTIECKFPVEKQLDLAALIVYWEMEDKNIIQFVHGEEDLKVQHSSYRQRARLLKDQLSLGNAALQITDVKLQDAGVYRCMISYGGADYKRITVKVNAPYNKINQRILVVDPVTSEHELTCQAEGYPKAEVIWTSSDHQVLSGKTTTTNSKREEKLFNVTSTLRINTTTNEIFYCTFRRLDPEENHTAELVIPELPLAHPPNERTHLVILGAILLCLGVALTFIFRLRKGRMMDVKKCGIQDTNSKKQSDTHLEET

koff [1]: 0.000593 s⁻¹ | koff [2]: 0.52 s⁻¹
Molecule: CCCC[C@H]1C(=O)N(C)[C@@H](CCCC)C(=O)N[C@@H](CCCNC(=O)CCOCCOCCOCCNC(=O)CN2CCN(CC(=O)O)CCN(CC(=O)O)CC2)C(=O)N[C@H](C(=O)NCC(N)=O)CSCC(=O)N[C@@H](Cc2ccc(O)cc2)C(=O)N(C)[C@@H](C)C(=O)N[C@@H](CC(N)=O)C(=O)N2CCC[C@H]2C(=O)N[C@@H](Cc2c[nH]cn2)C(=O)N[C@@H](CC(C)C)C(=O)N2C[C@H](O)C[C@H]2C(=O)N[C@@H](Cc2c[nH]c3ccccc23)C(=O)N[C@@H](CO)C(=O)N[C@@H](Cc2cn(C)c3ccccc23)C(=O)N1C [NOTA-PCP1]

Molecule: AtzMab: anti-PD-L1 monoclonal antibody
Al[^18F]F-NOTA-PCP1 cell uptake after antibody treatment (U87MG cells): 1.26 ± 0.05 %ID | tumor Al[^18F]F-NOTA-PCP1 uptake on PET/CT after antibody (U87MG tumors; AtzMab 0.05 mg/kg, at 120h, n = 3 (Figure 6B)): 11.64 ± 1.13 %ID/cc | tumor Al[^18F]F-NOTA-PCP1 uptake on PET/CT after antibody (U87MG tumors; AtzMab 0.5 mg/kg, at 120h, n = 3 (Figure 6B)): 6.17 ± 0.35 %ID/cc | tumor Al[^18F]F-NOTA-PCP1 uptake on PET/CT after antibody (U87MG tumors; AtzMab 5 mg/kg, 24 h, n = 3 (Figure 7B)): 2.16 ± 0.20 %ID/cc | tumor Al[^18F]F-NOTA-PCP1 uptake on PET/CT after antibody (U87MG tumors; AtzMab 5 mg/kg, 120 h, n = 3 (Figure 7B)): 6.91 ± 0.18 %ID/cc | tumor Al[^18F]F-NOTA-PCP1 uptake on PET/CT after antibody (U87MG tumors; AtzMab 20 mg/kg, 24 h, n = 3 (Figure 7B)): 2.19 ± 0.13 %ID/cc | tumor Al[^18F]F-NOTA-PCP1 uptake on PET/CT after antibody (U87MG tumors; AtzMab 20 mg/kg, 120 h, n = 3 (Figure 7B)): 2.29 ± 0.04 %ID/cc | tumor Al[^18F]F-NOTA-PCP1 uptake on PET/CT after antibody (U87MG tumors; AtzMab 20 mg/kg, at 120h, n = 3 (Figure 6B)): 2.02 ± 0.14 %ID/cc

Molecule: AveMab: anti-PD-L1 monoclonal antibody
Al[^18F]F-NOTA-PCP1 cell uptake after antibody treatment (U87MG cells): 1.40 ± 0.05 %ID

Molecule: DurMab: anti-PD-L1 monoclonal antibody
Al[^18F]F-NOTA-PCP1 cell uptake after antibody treatment (U87MG cells): 1.34 ± 0.09 %ID
